Source: ChEMBL document CHEMBL3797186, “Single Residue Substitutions That Confer Voltage-Gated Sodium Ion Channel Subtype Selectivity in the NaV1.7 Inhibitory Peptide GpTx-1” (J Med Chem, 2016)
pIC50: −log10 of the molar value. Positions of bridges follow the written chain, without caps; N, C: chain ends. Non-standard residues stand in square brackets, D forms with d. Residues, ends and D or L forms follow the SMILES beside them. 2Pal = N[C@@H](Cc1ccccn1)C(=O)O

How the values were obtained:
Assay type in all cases: cell-based
[1] = target: T1, Sodium channel protein type 9 subunit alpha (Homo sapiens, UniProt Q15858); test: Inhibition of human Nav1.7 expressed in HEK293 cells assessed as inward peak current by ion-works quattro patch clamp electrophysiology method
T1 sequence (Q15858 whole entry): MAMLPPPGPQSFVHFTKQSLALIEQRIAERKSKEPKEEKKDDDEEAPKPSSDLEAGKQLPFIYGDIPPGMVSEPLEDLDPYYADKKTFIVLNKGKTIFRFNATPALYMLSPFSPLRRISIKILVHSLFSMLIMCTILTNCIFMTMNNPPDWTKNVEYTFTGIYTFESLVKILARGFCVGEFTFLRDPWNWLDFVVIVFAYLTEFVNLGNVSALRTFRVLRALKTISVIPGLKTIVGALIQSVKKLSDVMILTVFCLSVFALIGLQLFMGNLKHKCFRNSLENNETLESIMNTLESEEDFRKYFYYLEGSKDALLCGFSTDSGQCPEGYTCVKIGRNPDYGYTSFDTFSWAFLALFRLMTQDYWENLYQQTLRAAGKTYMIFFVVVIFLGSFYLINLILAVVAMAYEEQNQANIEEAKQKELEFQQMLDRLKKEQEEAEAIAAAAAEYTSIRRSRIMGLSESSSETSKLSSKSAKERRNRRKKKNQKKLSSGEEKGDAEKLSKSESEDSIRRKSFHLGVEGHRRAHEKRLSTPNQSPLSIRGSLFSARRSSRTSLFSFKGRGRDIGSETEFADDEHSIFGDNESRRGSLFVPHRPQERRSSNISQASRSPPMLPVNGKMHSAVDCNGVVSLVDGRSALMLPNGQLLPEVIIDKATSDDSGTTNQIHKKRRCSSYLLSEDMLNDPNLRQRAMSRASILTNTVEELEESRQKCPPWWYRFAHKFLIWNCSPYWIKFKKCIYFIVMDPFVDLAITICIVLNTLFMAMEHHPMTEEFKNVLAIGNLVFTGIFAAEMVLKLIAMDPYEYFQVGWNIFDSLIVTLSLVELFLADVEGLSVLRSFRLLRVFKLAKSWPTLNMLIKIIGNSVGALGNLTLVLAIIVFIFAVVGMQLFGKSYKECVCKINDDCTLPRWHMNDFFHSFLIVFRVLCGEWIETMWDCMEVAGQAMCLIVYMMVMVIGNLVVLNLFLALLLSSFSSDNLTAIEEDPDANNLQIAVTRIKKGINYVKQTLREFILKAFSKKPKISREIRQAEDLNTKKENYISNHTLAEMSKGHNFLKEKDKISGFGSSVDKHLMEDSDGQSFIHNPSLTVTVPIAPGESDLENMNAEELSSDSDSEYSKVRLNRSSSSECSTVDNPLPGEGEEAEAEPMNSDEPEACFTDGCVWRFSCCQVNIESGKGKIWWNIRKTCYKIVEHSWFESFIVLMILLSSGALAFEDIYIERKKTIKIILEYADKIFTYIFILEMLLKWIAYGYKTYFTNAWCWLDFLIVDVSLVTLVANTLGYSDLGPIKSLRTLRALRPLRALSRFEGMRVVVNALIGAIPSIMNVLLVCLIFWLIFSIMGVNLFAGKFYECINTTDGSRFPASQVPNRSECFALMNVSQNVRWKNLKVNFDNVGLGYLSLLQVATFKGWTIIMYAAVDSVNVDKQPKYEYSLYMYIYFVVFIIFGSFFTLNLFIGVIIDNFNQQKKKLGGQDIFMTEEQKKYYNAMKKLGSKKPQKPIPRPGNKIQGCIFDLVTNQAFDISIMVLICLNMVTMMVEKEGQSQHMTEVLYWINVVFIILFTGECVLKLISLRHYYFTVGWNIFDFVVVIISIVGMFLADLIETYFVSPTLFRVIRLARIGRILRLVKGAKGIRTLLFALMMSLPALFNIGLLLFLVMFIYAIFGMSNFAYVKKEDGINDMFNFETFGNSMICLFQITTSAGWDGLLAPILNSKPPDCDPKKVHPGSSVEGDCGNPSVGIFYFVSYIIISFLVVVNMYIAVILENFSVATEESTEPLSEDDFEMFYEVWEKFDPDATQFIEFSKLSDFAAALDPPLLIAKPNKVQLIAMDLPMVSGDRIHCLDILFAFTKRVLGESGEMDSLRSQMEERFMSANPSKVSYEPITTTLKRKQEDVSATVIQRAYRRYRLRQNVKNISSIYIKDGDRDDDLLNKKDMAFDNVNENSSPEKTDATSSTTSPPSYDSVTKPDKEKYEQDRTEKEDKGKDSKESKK

[2] = target: T1, Sodium channel protein type 9 subunit alpha; test: Inhibition of human Nav1.7 expressed in HEK293 cells by whole cell patch clamp electrophysiology method
[3] = target: T2, Sodium channel protein type 5 subunit alpha (Homo sapiens, UniProt Q14524); test: Inhibition of human Nav1.5 expressed in HEK293 cells by whole cell patch clamp electrophysiology method
T2 sequence (Q14524 whole entry): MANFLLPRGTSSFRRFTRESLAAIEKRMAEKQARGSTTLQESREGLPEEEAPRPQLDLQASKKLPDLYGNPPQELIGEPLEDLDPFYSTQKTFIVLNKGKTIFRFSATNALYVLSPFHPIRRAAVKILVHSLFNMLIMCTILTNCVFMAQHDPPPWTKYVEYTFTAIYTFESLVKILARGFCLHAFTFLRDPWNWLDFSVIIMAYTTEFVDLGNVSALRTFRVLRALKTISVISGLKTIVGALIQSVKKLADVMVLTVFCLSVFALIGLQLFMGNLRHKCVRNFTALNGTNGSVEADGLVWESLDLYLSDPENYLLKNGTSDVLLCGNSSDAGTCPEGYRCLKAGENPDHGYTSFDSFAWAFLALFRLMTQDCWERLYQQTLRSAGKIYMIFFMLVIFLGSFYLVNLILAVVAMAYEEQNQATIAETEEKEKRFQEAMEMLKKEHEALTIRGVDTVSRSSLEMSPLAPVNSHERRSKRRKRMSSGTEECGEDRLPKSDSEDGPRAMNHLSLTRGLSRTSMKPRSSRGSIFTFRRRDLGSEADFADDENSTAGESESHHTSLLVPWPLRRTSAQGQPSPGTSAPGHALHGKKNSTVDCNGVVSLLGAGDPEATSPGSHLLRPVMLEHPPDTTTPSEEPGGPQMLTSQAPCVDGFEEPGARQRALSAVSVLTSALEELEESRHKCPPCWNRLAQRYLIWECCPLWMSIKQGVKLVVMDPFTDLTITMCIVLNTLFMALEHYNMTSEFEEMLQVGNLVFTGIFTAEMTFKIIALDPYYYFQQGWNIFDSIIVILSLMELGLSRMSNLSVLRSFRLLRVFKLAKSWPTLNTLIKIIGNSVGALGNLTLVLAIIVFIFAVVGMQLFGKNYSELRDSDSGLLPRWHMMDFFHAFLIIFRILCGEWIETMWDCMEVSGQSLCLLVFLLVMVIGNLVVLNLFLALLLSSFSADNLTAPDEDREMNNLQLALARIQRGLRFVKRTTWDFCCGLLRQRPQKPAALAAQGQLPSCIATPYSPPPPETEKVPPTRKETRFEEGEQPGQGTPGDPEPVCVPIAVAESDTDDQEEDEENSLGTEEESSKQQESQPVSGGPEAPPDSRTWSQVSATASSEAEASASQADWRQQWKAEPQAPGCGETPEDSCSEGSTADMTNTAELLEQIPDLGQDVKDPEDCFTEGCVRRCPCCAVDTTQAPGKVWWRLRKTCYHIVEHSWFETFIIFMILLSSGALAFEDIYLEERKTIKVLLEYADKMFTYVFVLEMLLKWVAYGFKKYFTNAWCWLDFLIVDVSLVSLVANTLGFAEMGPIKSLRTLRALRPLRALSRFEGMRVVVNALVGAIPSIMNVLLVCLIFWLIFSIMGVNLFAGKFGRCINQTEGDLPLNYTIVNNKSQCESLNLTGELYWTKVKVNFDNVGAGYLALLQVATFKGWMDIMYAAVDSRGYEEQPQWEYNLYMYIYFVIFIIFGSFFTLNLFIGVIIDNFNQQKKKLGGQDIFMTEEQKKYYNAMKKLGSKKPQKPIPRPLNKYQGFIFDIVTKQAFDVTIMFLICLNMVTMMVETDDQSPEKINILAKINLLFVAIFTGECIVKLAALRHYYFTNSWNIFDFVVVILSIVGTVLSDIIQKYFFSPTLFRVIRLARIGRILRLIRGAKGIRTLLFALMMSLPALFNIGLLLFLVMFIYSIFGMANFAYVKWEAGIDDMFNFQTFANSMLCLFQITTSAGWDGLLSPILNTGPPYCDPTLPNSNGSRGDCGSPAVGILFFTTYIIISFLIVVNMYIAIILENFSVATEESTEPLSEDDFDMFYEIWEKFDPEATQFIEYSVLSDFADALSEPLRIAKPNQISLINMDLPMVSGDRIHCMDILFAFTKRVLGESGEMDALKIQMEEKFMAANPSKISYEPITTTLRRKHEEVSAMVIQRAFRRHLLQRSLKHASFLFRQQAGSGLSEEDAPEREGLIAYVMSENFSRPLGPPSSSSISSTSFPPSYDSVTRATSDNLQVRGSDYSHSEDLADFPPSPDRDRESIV
Summary of the method: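 Stable HEK293 line expressing human NaV1.5, recorded on the PatchXpress 7000A. Percent inhibition versus concentration was pooled from at least 10 cells, with two to three points per concentration. The pooled set was fitted with a four-parameter Hill equation to give a single IC50 curve.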

[4] = target: T2, Sodium channel protein type 5 subunit alpha; test: Inhibition of human Nav1.5 expressed in HEK293 cells assessed as inward peak current by ion-works quattro patch clamp electrophysiology method
Summary of the method: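 Stable HEK293 line expressing human NaV1.5, recorded by population patch clamp on the IonWorks Quattro.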

SMILES	pIC50 [1]	pIC50 [2]	pIC50 [3]	pIC50 [4]
CC[C@H](C)[C@@H]1NC(=O)[C@@H]2CSSC[C@@H]3NC(=O)[C@H](C(C)C)NC(=O)[C@H](CC(C)C)NC(=O)[C@H](CC(N)=O)NC(=O)[C@@H]4CCCN4C(=O)[C@H](CCCNC(N)=O)NC(=O)[C@H](CSSC[C@H](NC(=O)[C@@H](N)CC(=O)O)C(=O)N[C@@H](CC(C)C)C(=O)NCC(=O)N[C@@H](Cc4ccccc4)C(=O)N[C@@H](CCSC)C(=O)N[C@@H](CCCNC(=N)N)C(=O)N[C@@H](CCCCN)C(=O)N2)NC(=O)[C@H](CSSC[C@@H](C(=O)N[C@@H](CCCCN)C(=O)N[C@@H](Cc2ccc(O)cc2)C(=O)N[C@H](C(=O)N[C@@H](Cc2ccccc2)C(N)=O)C(C)C)NC(=O)[C@H](Cc2c[nH]c4ccccc24)NC(=O)[C@H](CCCCN)NC(=O)[C@H](Cc2cnc[nH]2)NC(=O)[C@H]([C@@H](C)O)NC(=O)[C@H](CCCNC(=N)N)NC(=O)[C@H](CO)NC3=O)NC(=O)[C@H](CCCCN)NC(=O)[C@H](CC(=O)O)NC(=O)[C@H](CC(N)=O)NC(=O)[C@H](CC(=O)O)NC(=O)[C@@H]2CCCN2C1=O	6.74	8.72	< 5.00	< 5.30
CC[C@H](C)[C@@H]1NC(=O)[C@@H]2CSSC[C@@H]3NC(=O)[C@H](Cc4c[nH]c5ccccc45)NC(=O)[C@H](CC(C)C)NC(=O)[C@H](CC(N)=O)NC(=O)[C@@H]4CCCN4C(=O)[C@H](CCCNC(=N)N)NC(=O)[C@H](CSSC[C@H](NC(=O)[C@@H](N)CC(=O)O)C(=O)N[C@@H](CC(C)C)C(=O)NCC(=O)N[C@@H](Cc4ccccc4)C(=O)N[C@@H](CCSC)C(=O)N[C@@H](CCCNC(=N)N)C(=O)N[C@@H](CCCCN)C(=O)N2)NC(=O)[C@H](CSSC[C@@H](C(=O)N[C@@H](CCCCN)C(=O)N[C@@H](Cc2ccc(O)cc2)C(=O)N[C@H](C(=O)N[C@@H](Cc2ccccc2)C(N)=O)C(C)C)NC(=O)[C@H](Cc2c[nH]c4ccccc24)NC(=O)[C@H](CCCCN)NC(=O)[C@H](Cc2cnc[nH]2)NC(=O)[C@H]([C@@H](C)O)NC(=O)[C@H](CCCNC(=N)N)NC(=O)[C@H](CO)NC3=O)NC(=O)[C@H](CCCCN)NC(=O)[C@H](CC(=O)O)NC(=O)[C@H](CC(N)=O)NC(=O)[C@H](CC(=O)O)NC(=O)[C@@H]2CCCN2C1=O (H-DCLGFMRKCIPDNDKCCRPNLWCSRTHKWCKYVF-NH2; disulfide 2-17, 9-23, 16-30)	7.22	7.38	5.49	< 5.30
CC[C@H](C)[C@@H]1NC(=O)[C@@H]2CSSC[C@@H]3NC(=O)[C@H](C(C)C)NC(=O)[C@H](CC(C)C)NC(=O)[C@H](CC(N)=O)NC(=O)[C@@H]4CCCN4C(=O)[C@H](CCCCN)NC(=O)[C@H](CSSC[C@H](NC(=O)[C@@H](N)CC(=O)O)C(=O)N[C@@H](CC(C)C)C(=O)NCC(=O)N[C@@H](Cc4ccccc4)C(=O)N[C@@H](CCSC)C(=O)N[C@@H](CCCNC(=N)N)C(=O)N[C@@H](CCCCN)C(=O)N2)NC(=O)[C@H](CSSC[C@@H](C(=O)N[C@@H](CCCCN)C(=O)N[C@@H](Cc2ccc(O)cc2)C(=O)N[C@H](C(=O)N[C@@H](Cc2ccccc2)C(N)=O)C(C)C)NC(=O)[C@H](Cc2c[nH]c4ccccc24)NC(=O)[C@H](CCCCN)NC(=O)[C@H](Cc2cnc[nH]2)NC(=O)[C@H]([C@@H](C)O)NC(=O)[C@H](CCCNC(=N)N)NC(=O)[C@H](CO)NC3=O)NC(=O)[C@H](CCCCN)NC(=O)[C@H](CC(=O)O)NC(=O)[C@H](CC(N)=O)NC(=O)[C@H](CC(=O)O)NC(=O)[C@@H]2CCCN2C1=O (H-DCLGFMRKCIPDNDKCCKPNLVCSRTHKWCKYVF-NH2; disulfide 2-17, 9-23, 16-30)	6.44	8.80	4.80	< 5.30
CC[C@H](C)[C@@H]1NC(=O)[C@@H]2CSSC[C@@H]3NC(=O)[C@H](C(C)C)NC(=O)[C@H](CC(C)C)NC(=O)[C@H](CC(N)=O)NC(=O)[C@@H]4CCCN4C(=O)[C@H](Cc4ccccn4)NC(=O)[C@H](CSSC[C@H](NC(=O)[C@@H](N)CC(=O)O)C(=O)N[C@@H](CC(C)C)C(=O)NCC(=O)N[C@@H](Cc4ccccc4)C(=O)N[C@@H](CCSC)C(=O)N[C@@H](CCCNC(=N)N)C(=O)N[C@@H](CCCCN)C(=O)N2)NC(=O)[C@H](CSSC[C@@H](C(=O)N[C@@H](CCCCN)C(=O)N[C@@H](Cc2ccc(O)cc2)C(=O)N[C@H](C(=O)N[C@@H](Cc2ccccc2)C(N)=O)C(C)C)NC(=O)[C@H](Cc2c[nH]c4ccccc24)NC(=O)[C@H](CCCCN)NC(=O)[C@H](Cc2cnc[nH]2)NC(=O)[C@H]([C@@H](C)O)NC(=O)[C@H](CCCNC(=N)N)NC(=O)[C@H](CO)NC3=O)NC(=O)[C@H](CCCCN)NC(=O)[C@H](CC(=O)O)NC(=O)[C@H](CC(N)=O)NC(=O)[C@H](CC(=O)O)NC(=O)[C@@H]2CCCN2C1=O (H-DCLGFMRKCIPDNDKCC[2Pal]PNLVCSRTHKWCKYVF-NH2; disulfide 2-17, 9-23, 16-30)	6.52	8.40	4.88	< 5.30
CC[C@H](C)[C@@H]1NC(=O)[C@@H]2CSSC[C@@H]3NC(=O)[C@H](C(C)C)NC(=O)[C@H](CC(C)C)NC(=O)[C@H](CC(N)=O)NC(=O)[C@@H]4CCCN4C(=O)[C@H](CCCNC(=N)N)NC(=O)[C@H](CSSC[C@H](NC(=O)[C@@H](N)CC(=O)O)C(=O)N[C@@H](CC(C)C)C(=O)NCC(=O)N[C@@H](Cc4ccccc4)C(=O)N[C@@H](CCSC)C(=O)N[C@@H](CCCNC(=N)N)C(=O)N[C@@H](CCCCN)C(=O)N2)NC(=O)[C@H](CSSC[C@@H](C(=O)N[C@@H](CCCCN)C(=O)N[C@@H](Cc2ccc(O)cc2)C(=O)N[C@H](C(=O)N[C@@H](Cc2ccccc2)C(N)=O)C(C)C)NC(=O)[C@H](Cc2c[nH]c4ccccc24)NC(=O)[C@H](CCCCN)NC(=O)[C@H](Cc2cnc[nH]2)NC(=O)[C@H]([C@@H](C)O)NC(=O)[C@H](CCCNC(=N)N)NC(=O)[C@H](CO)NC3=O)NC(=O)[C@H](CCCCN)NC(=O)[C@H](CC(=O)O)NC(=O)[C@H](CC(N)=O)NC(=O)[C@H](CC(=O)O)NC(=O)[C@H](CCC(=O)O)NC1=O (H-DCLGFMRKCIEDNDKCCRPNLVCSRTHKWCKYVF-NH2; disulfide 2-17, 9-23, 16-30)	–	8.60	< 5.00	< 5.30
CSCC[C@@H]1NC(=O)[C@H](Cc2ccccc2)NC(=O)CNC(=O)[C@H](CC(C)C)NC(=O)[C@@H](NC(=O)[C@@H](N)CC(=O)O)CSSC[C@@H]2NC(=O)[C@@H]3CSSC[C@@H](C(=O)N[C@@H](CCCCN)C(=O)N[C@@H](Cc4ccc(O)cc4)C(=O)N[C@H](C(=O)N[C@@H](Cc4ccccc4)C(N)=O)C(C)C)NC(=O)[C@H](Cc4c[nH]c5ccccc45)NC(=O)[C@H](CCCCN)NC(=O)[C@H](Cc4cnc[nH]4)NC(=O)[C@H]([C@@H](C)O)NC(=O)[C@H](CCCNC(=N)N)NC(=O)[C@H](CO)NC(=O)[C@H](CSSC[C@H](NC(=O)[C@H](CCCCN)NC(=O)[C@H](CCCNC(=N)N)NC1=O)C(=O)N[C@@H](CC(N)=O)C(=O)N1CCC[C@H]1C(=O)N[C@@H](CC(=O)O)C(=O)N[C@@H](CC(N)=O)C(=O)N[C@@H](CC(=O)O)C(=O)N[C@@H](CCCCN)C(=O)N3)NC(=O)[C@H](C(C)C)NC(=O)[C@H](CC(C)C)NC(=O)[C@H](CC(N)=O)NC(=O)[C@@H]1CCCN1C(=O)[C@H](CCCNC(=N)N)NC2=O (H-DCLGFMRKCNPDNDKCCRPNLVCSRTHKWCKYVF-NH2; disulfide 2-17, 9-23, 16-30)	6.48	8.72	< 5.00	< 5.30
CSCC[C@@H]1NC(=O)[C@H](Cc2ccccc2)NC(=O)CNC(=O)[C@H](CC(C)C)NC(=O)[C@@H](NC(=O)[C@@H](N)CC(=O)O)CSSC[C@@H]2NC(=O)[C@@H]3CSSC[C@@H](C(=O)N[C@@H](CCCCN)C(=O)N[C@@H](Cc4ccc(O)cc4)C(=O)N[C@H](C(=O)N[C@@H](Cc4ccccc4)C(N)=O)C(C)C)NC(=O)[C@H](Cc4c[nH]c5ccccc45)NC(=O)[C@H](CCCCN)NC(=O)[C@H](Cc4cnc[nH]4)NC(=O)[C@H]([C@@H](C)O)NC(=O)[C@H](CCCNC(=N)N)NC(=O)[C@H](CO)NC(=O)[C@H](CSSC[C@H](NC(=O)[C@H](CCCCN)NC(=O)[C@H](CCCNC(=N)N)NC1=O)C(=O)N[C@@H](CCC(=O)O)C(=O)N1CCC[C@H]1C(=O)N[C@@H](CC(=O)O)C(=O)N[C@@H](CC(N)=O)C(=O)N[C@@H](CC(=O)O)C(=O)N[C@@H](CCCCN)C(=O)N3)NC(=O)[C@H](C(C)C)NC(=O)[C@H](CC(C)C)NC(=O)[C@H](CC(N)=O)NC(=O)[C@@H]1CCCN1C(=O)[C@H](CCCNC(=N)N)NC2=O (H-DCLGFMRKCEPDNDKCCRPNLVCSRTHKWCKYVF-NH2; disulfide 2-17, 9-23, 16-30)	–	8.68	< 5.00	< 5.30
CC[C@H](C)[C@@H]1NC(=O)[C@@H]2CSSC[C@@H]3NC(=O)[C@H](C(C)C)NC(=O)[C@H](CC(C)C)NC(=O)[C@H](CC(N)=O)NC(=O)[C@@H]4CCCN4C(=O)[C@H](CCC(=O)O)NC(=O)[C@H](CSSC[C@H](NC(=O)[C@@H](N)CC(=O)O)C(=O)N[C@@H](CC(C)C)C(=O)NCC(=O)N[C@@H](Cc4ccccc4)C(=O)N[C@@H](CCSC)C(=O)N[C@@H](CCCNC(=N)N)C(=O)N[C@@H](CCCCN)C(=O)N2)NC(=O)[C@H](CSSC[C@@H](C(=O)N[C@@H](CCCCN)C(=O)N[C@@H](Cc2ccc(O)cc2)C(=O)N[C@H](C(=O)N[C@@H](Cc2ccccc2)C(N)=O)C(C)C)NC(=O)[C@H](Cc2c[nH]c4ccccc24)NC(=O)[C@H](CCCCN)NC(=O)[C@H](Cc2cnc[nH]2)NC(=O)[C@H]([C@@H](C)O)NC(=O)[C@H](CCCNC(=N)N)NC(=O)[C@H](CO)NC3=O)NC(=O)[C@H](CCCCN)NC(=O)[C@H](CC(=O)O)NC(=O)[C@H](CC(N)=O)NC(=O)[C@H](CC(=O)O)NC(=O)[C@@H]2CCCN2C1=O (H-DCLGFMRKCIPDNDKCCEPNLVCSRTHKWCKYVF-NH2; disulfide 2-17, 9-23, 16-30)	–	7.77	< 5.00	< 5.30
